Measured values from different studies.
Protocols differ between the studies behind these lines.
PKN1: Serine/threonine-protein kinase N1 (PKN1, Homo sapiens, UniProt Q16512)
CA9: Carbonic anhydrase 9 (CA9, Homo sapiens, UniProt Q16790)
SIRT5: NAD-dependent protein deacylase sirtuin-5, mitochondrial (SIRT5, Homo sapiens, UniProt Q9NXA8)
PRSS1: Serine protease 1 (PRSS1, Bos taurus, UniProt P00760)
PADI4: Protein-arginine deiminase type-4 (PADI4, Homo sapiens, UniProt Q9UM07)
HDAC9: Histone deacetylase 9 (HDAC9, Homo sapiens, UniProt Q9UKV0)
PDE4C: 3',5'-cyclic-AMP phosphodiesterase 4C (PDE4C, Homo sapiens, UniProt Q08493)

Cn1ncc(Cl)c1-c1cc(C(=O)N[C@H](CN)Cc2ccc(F)c(F)c2)oc1Cl
IC50 (PKN1; enzyme activity; inhibitor): 19 nM

CNC(=O)c1ccc(NC(=O)CN(Cc2ccc(Cl)cc2)C(=O)c2ccc(S(N)(=O)=O)c(C)c2)c(F)c1
IC50 (CA9; enzyme activity; inhibitor): 28.8 nM

COCCOc1ccc2c(c1)ncn2-c1ccc2cccc(N3CCC(N)CC3)c2n1
IC50 (PKN1; enzyme activity; inhibitor): 36 nM

N#C/C(=C\c1ccc(-c2cc(Cl)ccc2Cl)o1)C(=O)Nc1cccc2ncccc12
IC50 (SIRT5; enzyme activity; inhibitor; HPLC): > 100000 nM

Cc1nc2ccccc2c(=O)n1NC(=O)CSc1nc2ccccc2c(=O)n1-c1ccccc1
IC50 (PRSS1; enzyme activity; inhibitor): 3730 nM

CNC(=O)c1cc2c(Oc3ccc(NC(=O)C4(C(=O)Nc5ccc(F)cc5)CC4)cc3)ccnc2cc1OC
IC50 (Tyrosine-protein kinase HCK (HCK, Homo sapiens, UniProt P08631); enzyme activity; inhibitor; radiometric): 24 nM

CN(C)c1ccc(/C=C2/SC(Nc3ccc(S(N)(=O)=O)cc3)=NC2=O)cc1
IC50 (CA9; enzyme activity; inhibitor): 76.1 nM

NS(=O)(=O)c1ccc(Nc2nc(OCC3CCCCC3)c3[nH]cnc3n2)cc1
IC50 (PKN1; enzyme activity; inhibitor): 828 nM

CC(C)C[C@H](CC(=O)NO)C(=O)N[C@@H](Cc1ccccc1)C(=O)NCCN1CCOCC1
IC50 (Matrix metalloproteinase-9 (MMP9, Homo sapiens, UniProt P14780); enzyme activity; inhibitor; fluorescence): 3 nM

C[C@@H](N)[C@H]1CC[C@H](C(=O)Nc2ccncc2)CC1
IC50 (PKN1; enzyme activity; inhibitor): 743 nM

O=C(NS(=O)(=O)c1ccc(COc2ccccc2)cc1)c1cccc(-c2cc(Cl)cc(Cl)c2)c1
IC50 (Induced myeloid leukemia cell differentiation protein Mcl-1 (MCL1, Homo sapiens, UniProt Q07820); ligand displacement; FP): 5100 nM

NS(=O)(=O)c1ccc(NC(=O)COC(=O)c2c3c(nc4ccccc24)C(=Cc2ccco2)CCC3)cc1
IC50 (CA9; enzyme activity; inhibitor): 96 nM

CC(C)C[C@H](NC(=O)[C@H]1O[C@@H]1C(=O)O)C(=O)NCCCCN=C(N)N
IC50 (Cathepsin L2 (CTSV, Homo sapiens, UniProt O60911); enzyme activity; inhibitor): 5.41 nM

COc1cc2c(c(OC)c1OC)-c1c(cc3c(c1OC)OCO3)[C@H](OC(=O)c1ccccc1)[C@@](C)(O)[C@@H](C)C2
IC50 (Cytochrome P450 3A5 (CYP3A5, Homo sapiens, UniProt P20815); enzyme activity; inhibitor; 15 min; pH 7.4): 590 nM

CC1(COc2ccc3c(c2)ncn3-c2ccc3cccc(N4CCC(N)CC4)c3n2)COC1
IC50 (PKN1; enzyme activity; inhibitor): 22 nM

NS(=O)(=O)c1ccc(CCNC(=O)Nc2ccc(NC(=O)c3ccc(Cl)cc3)cc2)cc1
IC50 (CA9; enzyme activity; inhibitor): 96 nM

O=c1c(O)c(-c2ccc(O)c(O)c2)oc2cc(O)cc(O)c12
IC50 (Sulfotransferase 1A1 (SULT1A1, Homo sapiens, UniProt P50225); enzyme activity; inhibitor): 529 nM

NS(=O)(=O)c1ccc(NC(=O)COC(=O)C(=Cc2cccs2)c2cccs2)cc1
IC50 (CA9; enzyme activity; inhibitor): 322 nM

CN1CCN(c2ccc(Nc3ncc4cc(C#N)c(=O)n(C5CCCC5)c4n3)cc2)CC1
IC50 (Ribosomal protein S6 kinase alpha-6 (RPS6KA6, Homo sapiens, UniProt Q9UK32); enzyme activity; inhibitor): 101 nM

CCNC(=O)[C@H](CCCNC(=N)CF)NC(=O)c1ccccc1
IC50 (PADI4; enzyme activity; inhibitor): 24300 nM

Clc1ccc(C2(c3ccc(-c4cn[nH]c4)cc3)CCNCC2)cc1
IC50 (PKN1; enzyme activity; inhibitor): 49 nM

CCn1c(-c2nc3ccc(C(=O)N4CCCC(N)C4)cc3n2C)cc2ccccc21 (stereo not drawn)
IC50 (PADI4; ligand displacement; FP): > 100000 nM

CC1Cc2c(-c3cn(C)nn3)cccc2N1Cc1ccoc1C(=O)Nc1ccc(S(N)(=O)=O)cc1 (stereo not drawn)
IC50 (CA9; enzyme activity; inhibitor): 11.2 nM

CC(C)c1nc(CN(C)C(=O)N[C@@H](CCN2CCOCC2)C(=O)N[C@H](CC[C@H](Cc2ccccc2)NC(=O)OCc2cncs2)Cc2ccccc2)cs1
IC50 (Solute carrier family 22 member 7 (SLC22A7, Homo sapiens, UniProt Q9Y694); transporter uptake; inhibitor): > 100000 nM

COc1cc(NCC(=O)Nn2c(C)nc3ccc(Cl)cc3c2=O)cc(OC)c1OC
IC50 (PRSS1; enzyme activity; inhibitor): 54300 nM

Cc1cc(C(=O)N2CCN(Cc3nc(-c4ccc(Cl)cc4)no3)CC2)ccc1S(N)(=O)=O
IC50 (CA9; enzyme activity; inhibitor): 81 nM

O=C(O)CCNC(=S)NCCCC[C@H](NS(=O)(=O)c1cccc(F)c1)C(=O)N[C@@H](Cc1c[nH]c2ccccc12)C(=O)NC1CCC1
IC50 (SIRT5; enzyme activity; inhibitor; fluorescence): 93 nM

CCCC[C@H](NC(=O)C1CN(C)C1)c1ncc(-c2cc3ccccc3nc2OC)[nH]1
IC50 (HDAC9; enzyme activity; inhibitor): > 30000 nM

NS(=O)(=O)c1ccc(NC2=NC(=O)C(CC(=O)Nc3ccc(Br)cc3)S2)cc1 (stereo not drawn)
IC50 (CA9; enzyme activity; inhibitor): 52 nM

COc1ccc(C2=NN(C3CCCCCC3)C(=O)[C@@H]3CC=CC[C@H]23)cc1-c1ccc(C(N)=O)cc1 (relative stereo)
IC50 (PDE4C; enzyme activity; inhibitor): 501 nM

COc1cc(/C=N/n2c(C)nc3ccc(C)cc3c2=O)ccc1OCc1ccccc1
IC50 (PRSS1; enzyme activity; inhibitor): 108000 nM

CCS(=O)(=O)c1cccc(-c2cc(C(=O)NC3CCN(C)CC3)c(C)c3[nH]c4ncc(C)cc4c23)c1
IC50 (PKN1; enzyme activity; inhibitor): 86 nM

CCOCc1nc(O)c(-c2nnc(Cc3ccc(Cl)cn3)o2)c(O)c1-c1c(OC)cccc1OC
IC50 (Beta-1 adrenergic receptor (ADRB1, Homo sapiens, UniProt P08588); ligand displacement; radioligand): > 30000 nM

Nc1ccc(-c2ccncc2)cc1NC(=O)N1CCCC1
IC50 (HDAC9; enzyme activity; inhibitor): > 33300 nM

CN(C)Cc1ccc(N2CCN(C(=O)c3ccc(Cl)c(S(N)(=O)=O)c3)CC2)nc1
IC50 (CA9; enzyme activity; inhibitor): 5700 nM

COc1cc(/C=N/n2c(C)nc3ccc(Br)cc3c2=O)ccc1OCc1ccc(Cl)cc1
IC50 (PRSS1; enzyme activity; inhibitor): 47800 nM

CC(C)c1cc(CNc2nc(Nc3cc(C4CC4)[nH]n3)cc(N3CCN(C)CC3)n2)on1
IC50 (PKN1; enzyme activity; inhibitor): 20 nM

COc1cc(/C=N/n2c(C)nc3ccc(Br)cc3c2=O)ccc1O
IC50 (PRSS1; enzyme activity; inhibitor): 46400 nM

COc1ccc([C@@H]2CN(C(=O)[C@@H](O)CO)C[C@@]2(C)[C@@H](C)O)cc1OC1CN(c2ccc(C)cn2)C1
IC50 (PDE4C; enzyme activity; inhibitor): 2.4 nM
